Data reported in ChEMBL document CHEMBL1153413, “Pyranonaphthoquinone lactones: a new class of AKT selective kinase inhibitors alkylate a regulatory loop cysteine” (J Med Chem, 2009).
pIC50: −log10 of the molar value. The source made the active and inactive calls. No cut-off for these calls is given here.

Columns and labels:
[1] = biological target: T1, RAC-alpha serine/threonine-protein kinase (Homo sapiens, UniProt P31749); test: Inhibition of AKT
[2] = Cytotoxicity against human MDA468 cells expressing AKT; assay type: functional, cell-based, MDA-MB-468; conditions: Homo sapiens, MDA-MB-468
[3] = biological target: RAC-alpha serine/threonine-protein kinase (Homo sapiens, UniProt P31749, C310A); test: Inhibition of AKT C310A mutant
[4] = biological target: RAC-alpha serine/threonine-protein kinase (Homo sapiens, UniProt P31749, C296A); test: Inhibition of AKT C296A mutant
[5] = system: RAC-alpha serine/threonine-protein kinase (Homo sapiens), P31749 [C296A,C310A]; test: Inhibition of AKT C296A/C310A mutant up to 40 uM
[6] = biological target: Tyrosine-protein kinase ABL1 (Homo sapiens) (UniProt P00519); test: Inhibition of ABL1 at 1 uM
How it was run: (§1)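 Single-concentration (1 µM) selectivity screen run as an outsourced commercial panel of 45 kinases.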

[7] = biological target: T1, RAC-alpha serine/threonine-protein kinase; test: Inhibition of AKT1 at 1 uM; how it was run: as §1
[8] = biological target: RAC-beta serine/threonine-protein kinase (Homo sapiens) (UniProt P31751); test: Inhibition of AKT2 at 1 uM; how it was run: as §1
[9] = biological target: Tyrosine-protein kinase BTK (Homo sapiens) (UniProt Q06187); test: Inhibition of BTK at 1 uM; how it was run: as §1
[10] = biological target: Cyclin-dependent kinase 1/cyclin B1 (Homo sapiens) (UniProt P06493+P14635); test: Inhibition of CDK1/cyclin B at 1 uM; assay type: protein-complex assay; how it was run: as §1
[11] = biological target: Cyclin-dependent kinase 2 (Homo sapiens) (UniProt P24941); test: Inhibition of CDK2/cyclin A at 1 uM; how it was run: as §1
[12] = biological target: Serine/threonine-protein kinase Chk1 (Homo sapiens) (UniProt O14757); test: Inhibition of CHEK1 at 1 uM; how it was run: as §1
[13] = biological target: Macrophage colony-stimulating factor 1 receptor (Homo sapiens) (UniProt P07333); test: Inhibition of CSF1R at 1 uM; how it was run: as §1
[14] = biological target: Tyrosine-protein kinase CSK (Homo sapiens) (UniProt P41240); test: Inhibition of CSK at 1 uM; how it was run: as §1
[15] = biological target: Epidermal growth factor receptor (Homo sapiens) (UniProt P00533); test: Inhibition of EGFR at 1 uM; how it was run: as §1
[16] = biological target: Receptor tyrosine-protein kinase erbB-4 (Homo sapiens) (UniProt Q15303); test: Inhibition of ERBB4 at 1 uM; how it was run: as §1
[17] = biological target: Fibroblast growth factor receptor 1 (Homo sapiens) (UniProt P11362); test: Inhibition of FGFR1 at 1 uM; how it was run: as §1
[18] = biological target: Vascular endothelial growth factor receptor 1 (Homo sapiens) (UniProt P17948); test: Inhibition of FLT1 at 1 uM; how it was run: as §1
[19] = biological target: Receptor-type tyrosine-protein kinase FLT3 (Homo sapiens) (UniProt P36888); test: Inhibition of FLT3 at 1 uM; how it was run: as §1
[20] = biological target: Tyrosine-protein kinase Fyn (Homo sapiens) (UniProt P06241); test: Inhibition of FYN at 1 uM; how it was run: as §1
[21] = biological target: Insulin-like growth factor 1 receptor (Homo sapiens) (UniProt P08069); test: Inhibition of IGF1R at 1 uM; how it was run: as §1
[22] = biological target: Inhibitor of nuclear factor kappa-B kinase subunit beta (Homo sapiens) (UniProt O14920); test: Inhibition of IKBKB at 1 uM; how it was run: as §1
[23] = biological target: Insulin receptor (Homo sapiens) (UniProt P06213); test: Inhibition of INSR at 1 uM; how it was run: as §1
[24] = biological target: Vascular endothelial growth factor receptor 2 (Homo sapiens) (UniProt P35968); test: Inhibition of KDR at 1 uM; how it was run: as §1
[25] = biological target: Tyrosine-protein kinase Lck (Homo sapiens) (UniProt P06239); test: Inhibition of LCK at 1 uM; how it was run: as §1
[26] = biological target: Dual specificity mitogen-activated protein kinase kinase 1 (Homo sapiens) (UniProt Q02750); test: Inhibition of MAP2K1 at 1 uM; how it was run: as §1
[27] = biological target: Mitogen-activated protein kinase kinase kinase kinase 5 (Homo sapiens) (UniProt Q9Y4K4); test: Inhibition of MAP4K5 at 1 uM; how it was run: as §1
[28] = biological target: Mitogen-activated protein kinase 1 (Homo sapiens) (UniProt P28482); test: Inhibition of MAPK1 at 1 uM; how it was run: as §1
[29] = biological target: Mitogen-activated protein kinase 14 (Homo sapiens) (UniProt Q16539); test: Inhibition of MAPK14 at 1 uM; how it was run: as §1
[30] = biological target: Mitogen-activated protein kinase 3 (Homo sapiens) (UniProt P27361); test: Inhibition of MAPK3 at 1 uM; how it was run: as §1
[31] = biological target: Hepatocyte growth factor receptor (Homo sapiens) (UniProt P08581); test: Inhibition of MET at 1 uM; how it was run: as §1
[32] = biological target: Serine/threonine-protein kinase Nek2 (Homo sapiens) (UniProt P51955); test: Inhibition of NEK2 at 1 uM; how it was run: as §1
[33] = biological target: High affinity nerve growth factor receptor (Homo sapiens) (UniProt P04629); test: Inhibition of NTRK1 at 1 uM; how it was run: as §1
[34] = biological target: Platelet-derived growth factor receptor alpha (Homo sapiens) (UniProt P16234); test: Inhibition of PDGFRA at 1 uM; how it was run: as §1
[35] = biological target: Platelet-derived growth factor receptor beta (Homo sapiens) (UniProt P09619); test: Inhibition of PDGFRB at 1 uM; how it was run: as §1
[36] = biological target: Serine/threonine-protein kinase PLK1 (Homo sapiens) (UniProt P53350); test: Inhibition of PLK1 at 1 uM; how it was run: as §1
[37] = biological target: cAMP-dependent protein kinase catalytic subunit alpha (Homo sapiens) (UniProt P17612); test: Inhibition of PRKACA at 1 uM; how it was run: as §1
[38] = biological target: Protein kinase C alpha type (Homo sapiens) (UniProt P17252); test: Inhibition of PRKCA at 1 uM; how it was run: as §1
[39] = biological target: Protein kinase C theta type (Homo sapiens) (UniProt Q04759); test: Inhibition of PRKCQ at 1 uM; how it was run: as §1
[40] = biological target: Focal adhesion kinase 1 (Homo sapiens) (UniProt Q05397); test: Inhibition of PTK2 at 1 uM; how it was run: as §1
[41] = biological target: Rho-associated protein kinase 1 (Homo sapiens) (UniProt Q13464); test: Inhibition of ROCK1 at 1 uM; how it was run: as §1
[42] = biological target: Ribosomal protein S6 kinase beta-1 (Homo sapiens) (UniProt P23443); test: Inhibition of RPS6KB1 at 1 uM; how it was run: as §1
[43] = biological target: Serine/threonine-protein kinase Sgk1 (Homo sapiens) (UniProt O00141); test: Inhibition of SGK at 1 uM; how it was run: as §1
[44] = biological target: Proto-oncogene tyrosine-protein kinase Src (Homo sapiens) (UniProt P12931); test: Inhibition of SRC at 1 uM; how it was run: as §1
[45] = biological target: Aurora kinase A (Homo sapiens) (UniProt O14965); test: Inhibition of STK6 at 1 uM; how it was run: as §1
[46] = biological target: Tyrosine-protein kinase SYK (Homo sapiens) (UniProt P43405); test: Inhibition of SYK at 1 uM; how it was run: as §1
[47] = biological target: Tyrosine-protein kinase Yes (Homo sapiens) (UniProt P07947); test: Inhibition of YES1 at 1 uM; how it was run: as §1
[48] = biological target: Ephrin type-A receptor 1 (Homo sapiens) (UniProt P21709); test: Inhibition of EPHA1 at 1 uM; how it was run: as §1
[49] = biological target: Tyrosine-protein kinase Lyn (Homo sapiens) (UniProt P07948); test: Inhibition of LYN A at 1 uM; how it was run: as §1

T1 sequence (P31749 whole entry): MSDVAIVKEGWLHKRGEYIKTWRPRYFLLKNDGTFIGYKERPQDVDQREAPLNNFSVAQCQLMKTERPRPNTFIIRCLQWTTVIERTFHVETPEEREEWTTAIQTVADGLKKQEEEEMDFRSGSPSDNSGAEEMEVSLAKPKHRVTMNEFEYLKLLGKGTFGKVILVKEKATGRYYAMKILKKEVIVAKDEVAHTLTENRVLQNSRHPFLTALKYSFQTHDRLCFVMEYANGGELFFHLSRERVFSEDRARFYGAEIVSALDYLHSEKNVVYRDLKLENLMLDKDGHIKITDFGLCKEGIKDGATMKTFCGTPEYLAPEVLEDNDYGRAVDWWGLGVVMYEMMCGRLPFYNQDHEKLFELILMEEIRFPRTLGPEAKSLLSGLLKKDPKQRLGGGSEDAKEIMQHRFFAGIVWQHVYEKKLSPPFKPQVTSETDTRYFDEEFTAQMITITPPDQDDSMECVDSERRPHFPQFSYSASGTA
Chain of RAC-alpha serine/threonine-protein kinase (Homo sapiens, UniProt P31749, C296A) (P31749 whole entry C296A): as the sequence (P31749 whole entry) above, with C296A counted along it
Chain of Serine/threonine-protein kinase PLK1 (Homo sapiens) (P53350 whole entry): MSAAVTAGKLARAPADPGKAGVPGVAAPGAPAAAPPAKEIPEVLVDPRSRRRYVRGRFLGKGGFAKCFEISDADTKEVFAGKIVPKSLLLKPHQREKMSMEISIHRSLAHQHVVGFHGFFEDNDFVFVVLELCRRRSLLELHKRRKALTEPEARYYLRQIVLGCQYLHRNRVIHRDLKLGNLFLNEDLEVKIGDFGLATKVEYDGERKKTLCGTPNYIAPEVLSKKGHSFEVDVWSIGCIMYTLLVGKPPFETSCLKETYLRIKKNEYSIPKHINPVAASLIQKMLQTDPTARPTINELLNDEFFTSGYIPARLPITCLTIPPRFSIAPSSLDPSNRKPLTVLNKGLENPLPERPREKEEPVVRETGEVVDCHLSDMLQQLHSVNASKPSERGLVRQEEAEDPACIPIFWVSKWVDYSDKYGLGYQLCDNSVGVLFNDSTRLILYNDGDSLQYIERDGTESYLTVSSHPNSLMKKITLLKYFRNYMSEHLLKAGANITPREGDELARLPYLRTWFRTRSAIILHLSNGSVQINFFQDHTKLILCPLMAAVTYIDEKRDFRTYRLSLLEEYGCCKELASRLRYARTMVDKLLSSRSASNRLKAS
Chain of RAC-beta serine/threonine-protein kinase (Homo sapiens) (P31751 whole entry): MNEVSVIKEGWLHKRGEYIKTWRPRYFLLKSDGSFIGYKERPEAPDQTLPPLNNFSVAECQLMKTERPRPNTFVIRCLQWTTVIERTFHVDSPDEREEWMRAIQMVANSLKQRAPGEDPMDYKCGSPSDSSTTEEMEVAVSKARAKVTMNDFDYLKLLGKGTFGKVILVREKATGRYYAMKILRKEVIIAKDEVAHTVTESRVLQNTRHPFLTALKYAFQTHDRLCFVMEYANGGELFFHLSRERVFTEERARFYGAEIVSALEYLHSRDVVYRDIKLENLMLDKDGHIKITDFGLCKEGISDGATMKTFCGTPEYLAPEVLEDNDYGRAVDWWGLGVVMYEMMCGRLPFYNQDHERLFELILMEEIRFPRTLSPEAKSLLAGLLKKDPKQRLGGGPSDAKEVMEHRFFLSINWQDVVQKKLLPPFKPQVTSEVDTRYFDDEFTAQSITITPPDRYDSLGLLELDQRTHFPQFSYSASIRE
Chain of Serine/threonine-protein kinase Sgk1 (Homo sapiens) (O00141 whole entry): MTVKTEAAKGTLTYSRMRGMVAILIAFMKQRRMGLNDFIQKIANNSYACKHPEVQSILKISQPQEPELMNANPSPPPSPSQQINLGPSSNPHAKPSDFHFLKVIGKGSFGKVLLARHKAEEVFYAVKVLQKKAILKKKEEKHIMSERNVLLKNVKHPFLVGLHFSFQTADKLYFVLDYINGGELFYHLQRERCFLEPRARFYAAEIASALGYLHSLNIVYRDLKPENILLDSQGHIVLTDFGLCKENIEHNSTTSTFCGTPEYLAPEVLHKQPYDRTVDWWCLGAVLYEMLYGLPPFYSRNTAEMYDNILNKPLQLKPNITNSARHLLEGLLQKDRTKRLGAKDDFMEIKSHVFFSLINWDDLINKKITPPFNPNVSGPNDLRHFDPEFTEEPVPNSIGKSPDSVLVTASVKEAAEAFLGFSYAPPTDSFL
Chain of Macrophage colony-stimulating factor 1 receptor (Homo sapiens) (P07333 whole entry): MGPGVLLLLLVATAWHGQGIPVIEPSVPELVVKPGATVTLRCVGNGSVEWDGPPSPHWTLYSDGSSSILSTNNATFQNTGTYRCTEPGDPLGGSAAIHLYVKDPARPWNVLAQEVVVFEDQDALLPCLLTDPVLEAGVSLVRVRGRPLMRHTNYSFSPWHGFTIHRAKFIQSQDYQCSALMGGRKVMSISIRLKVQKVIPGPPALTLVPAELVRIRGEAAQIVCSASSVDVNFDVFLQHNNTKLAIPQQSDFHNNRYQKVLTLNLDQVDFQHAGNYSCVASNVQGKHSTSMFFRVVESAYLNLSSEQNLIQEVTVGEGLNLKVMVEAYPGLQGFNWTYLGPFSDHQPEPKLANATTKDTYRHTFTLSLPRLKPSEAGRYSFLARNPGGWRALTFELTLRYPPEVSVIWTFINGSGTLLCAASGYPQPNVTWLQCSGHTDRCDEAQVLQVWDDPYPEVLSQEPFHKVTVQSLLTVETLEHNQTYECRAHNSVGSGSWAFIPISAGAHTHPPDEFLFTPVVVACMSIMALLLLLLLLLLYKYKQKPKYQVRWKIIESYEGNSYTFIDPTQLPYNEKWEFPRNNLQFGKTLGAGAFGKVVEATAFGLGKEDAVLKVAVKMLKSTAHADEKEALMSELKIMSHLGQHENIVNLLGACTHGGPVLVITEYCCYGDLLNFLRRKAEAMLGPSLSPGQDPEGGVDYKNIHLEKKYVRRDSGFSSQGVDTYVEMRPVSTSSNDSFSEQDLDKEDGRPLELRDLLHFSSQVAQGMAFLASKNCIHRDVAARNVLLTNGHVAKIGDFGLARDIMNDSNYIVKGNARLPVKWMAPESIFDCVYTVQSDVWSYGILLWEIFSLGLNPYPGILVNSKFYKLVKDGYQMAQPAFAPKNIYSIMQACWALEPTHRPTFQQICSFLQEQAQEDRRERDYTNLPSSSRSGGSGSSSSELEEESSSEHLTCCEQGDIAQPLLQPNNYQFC
Chain of Insulin receptor (Homo sapiens) (P06213 28-758 limits assumed): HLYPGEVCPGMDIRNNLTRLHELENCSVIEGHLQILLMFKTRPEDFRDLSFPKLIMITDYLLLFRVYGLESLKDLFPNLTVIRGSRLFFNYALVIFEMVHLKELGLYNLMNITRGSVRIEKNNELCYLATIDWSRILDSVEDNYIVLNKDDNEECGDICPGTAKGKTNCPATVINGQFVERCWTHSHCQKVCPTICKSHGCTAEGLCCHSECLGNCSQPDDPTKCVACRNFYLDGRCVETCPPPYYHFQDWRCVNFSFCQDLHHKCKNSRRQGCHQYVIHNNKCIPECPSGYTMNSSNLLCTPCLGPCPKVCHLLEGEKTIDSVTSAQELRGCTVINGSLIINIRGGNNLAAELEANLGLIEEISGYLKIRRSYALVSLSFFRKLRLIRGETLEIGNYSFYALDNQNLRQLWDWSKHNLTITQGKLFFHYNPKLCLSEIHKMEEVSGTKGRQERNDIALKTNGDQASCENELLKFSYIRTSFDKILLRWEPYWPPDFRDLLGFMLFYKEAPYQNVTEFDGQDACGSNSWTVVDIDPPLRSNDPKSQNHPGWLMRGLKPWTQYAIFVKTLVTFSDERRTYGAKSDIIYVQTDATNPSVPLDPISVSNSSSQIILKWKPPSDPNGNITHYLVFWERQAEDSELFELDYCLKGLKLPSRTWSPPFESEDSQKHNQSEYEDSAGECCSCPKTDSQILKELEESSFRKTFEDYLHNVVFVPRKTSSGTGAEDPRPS
Chain of Insulin receptor (Homo sapiens) (P06213 763-1382 limits assumed): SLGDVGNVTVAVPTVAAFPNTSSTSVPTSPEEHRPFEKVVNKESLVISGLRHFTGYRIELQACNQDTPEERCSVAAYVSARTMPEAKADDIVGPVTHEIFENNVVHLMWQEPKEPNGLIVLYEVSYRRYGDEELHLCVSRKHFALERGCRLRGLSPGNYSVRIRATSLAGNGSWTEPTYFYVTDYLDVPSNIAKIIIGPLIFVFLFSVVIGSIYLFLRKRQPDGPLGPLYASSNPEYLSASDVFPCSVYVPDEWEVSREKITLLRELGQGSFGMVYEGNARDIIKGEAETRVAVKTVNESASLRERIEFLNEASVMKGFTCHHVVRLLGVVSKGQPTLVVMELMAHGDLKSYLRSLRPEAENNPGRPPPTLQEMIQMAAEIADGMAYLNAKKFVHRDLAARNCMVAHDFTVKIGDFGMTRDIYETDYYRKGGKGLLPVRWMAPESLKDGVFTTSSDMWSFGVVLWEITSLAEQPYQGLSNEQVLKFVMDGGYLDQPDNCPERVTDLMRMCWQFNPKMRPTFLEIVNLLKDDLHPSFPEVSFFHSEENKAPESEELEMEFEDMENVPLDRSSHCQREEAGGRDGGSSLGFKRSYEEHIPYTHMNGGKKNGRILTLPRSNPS

`C[C@H]1O[C@@H]2CC(=O)O[C@@H]2C2=C1C(=O)c1c(ccc([C@H]3C[C@@H](N(C)C)[C@H](O)[C@@H](C)O3)c1O)C2=O` [LACTOQUINOMYCIN] gave a pIC50 [1] of 6.83, a pIC50 [2] of 7.30 and a pIC50 [3] of 4.41. For the same molecule, the pIC50 [4] was 4.52, the Activity [5] was “inactive” and the inhibition [6] was 0%. For the same molecule, the inhibition [7] was 92%, the inhibition [8] was 99% and the inhibition [9] was 1%. The inhibition [10] was 2%, the inhibition [11] was 0% and the inhibition [12] was 10%. The inhibition [13] was 6%, the inhibition [14] was 0% and the inhibition [15] was 26%. The inhibition [16] was 5%, the inhibition [17] was 38% and the inhibition [18] was 29%. For the same molecule, the inhibition [19] was 4%, the inhibition [20] was 17% and the inhibition [21] was 2%. For the same molecule, the inhibition [22] was 41%, the inhibition [23] was 1% and the inhibition [24] was 21%. It also gave an inhibition [25] of 0%, an inhibition [26] of 0% and an inhibition [27] of 34%. For the same molecule, the inhibition [28] was 6%, the inhibition [29] was 49% and the inhibition [30] was 7%. It also gave an inhibition [31] of 14%, an inhibition [32] of 0% and an inhibition [33] of 14%. For the same molecule, the inhibition [34] was 15%, the inhibition [35] was 32% and the inhibition [36] was 0%. The inhibition [37] was 0%, the inhibition [38] was 16% and the inhibition [39] was 22%. It also gave an inhibition [40] of 12%, an inhibition [41] of 1% and an inhibition [42] of 16%. For the same molecule, the inhibition [43] was 20%, the inhibition [44] was 0% and the inhibition [45] was 17%. For the same molecule, the inhibition [46] was 2%, the inhibition [47] was 14% and the inhibition [48] was 8%. For the same molecule, the inhibition [49] was 3%.
